Values after ≈ are worked out from the molar mass of the structure shown. Active and inactive are the calls of the source. No cut-off for these calls is given here.
Legend:
Assay type in all cases: functional
[1] = tested on: Mycobacterium tuberculosis; test: Induction of drug resistance in Mycobacterium tuberculosis H37Ra at 10 to 16 fold MIC; settings: time 4-5 weeks
Outline: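 Exponential-phase H37Ra, about 10⁷ bacteria, plated on 7H11 agar with compound at 10x and 16x MIC. Incubated 4–5 weeks at 37 °C. Frequency calculated as mutant colonies divided by total cells plated. Clones confirmed by PCR and Sanger sequencing of atp genes and rv0678.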

[2] = tested on: Mycobacterium tuberculosis; test: Antibacterial activity against Bedaquiline- sensitive Mycobacterium tuberculosis H37Ra harboring atpB.K179N_01 mutant incubated for 7 days by resazurin staining based microtiter assay; settings: time 7 day
Outline: (§1)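 Resazurin microtiter assay on H37Ra atpB K179N mutants and wild type, using exponential cultures diluted to OD 0.02. 3-fold serial dilution from 10 µM (0.002–10 µM), in triplicate. After 7 days, 0.02% resazurin added for 24 h, then fluorescence read (ex 530/em 590 nm). MIC taken from four-parameter variable-slope nonlinear regression.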

[3] = tested on: Mycobacterium tuberculosis; test: Antibacterial activity against Bedaquiline- sensitive Mycobacterium tuberculosis H37Ra harboring atpB.K179N_02 mutant incubated for 7 days by resazurin staining based microtiter assay; settings: time 7 day; outline: as §1

SMILES | Activity [1] | MIC [2] [µM] | MIC [3] [µM]
O=c1c(NCc2ccccn2)c(-c2ccc(N3CCCCC3)cc2)c1=O | Active |  | 
COc1ccc(-c2c(NCc3ccccn3)c(=O)c2=O)cc1 | Active |  | 
COc1nc2ccc(Br)cc2cc1[C@@H](c1ccccc1)[C@@](O)(CCN(C)C)c1cccc2ccccc12 [BEDAQUILINE] |  | 0.11 (≈ 0.0611 µg/mL) | 0.12 (≈ 0.0667 µg/mL)
